Format in all cases: functional
Assay [1] concerns Rattus norvegicus. Kind of assay: Antiallergic activity is evaluated for its ability to inhibit reaginic passive cutaneous anaphylaxis (PCA) in rats dosed at 0.5 mg/kg intravenously. As to conditions: route intravenous. The method, boiled down: (§1)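 Antiserum dilutions were injected intradermally at several back sites. 48 h later, rats were challenged i.v. with 1 mg ovalbumin in 1 mL saline containing 0.25% Evans blue. Diameter was plotted against relative antiserum concentration, and the least-squares line was extrapolated to zero antiserum. Groups of five animals were used.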

In assay [2] the test system is Rattus norvegicus. Kind of assay: Antiallergic activity is evaluated for its ability to inhibit reaginic passive cutaneous anaphylaxis (PCA) in rats dosed intravenously. The following applies: iv. In a few lines: as §1
In assay [3] the test system is Rattus norvegicus. Kind of assay: Antiallergy activity is evaluated for its ability to inhibit passive cutaneous anaphylaxis (PCA) in rats, dosed perorally. As to conditions: po. The method, boiled down: as §1
The subject of assay [4] is Rattus norvegicus. Kind of assay: Antiallergic activity is evaluated for its ability to inhibit reaginic passive cutaneous anaphylaxis (PCA) in rats dosed at 5 mg/kg intravenously. The following applies: ip, in the assay text read “intraperitoneally” for “intravenously”. The method, boiled down: as §1
Assay [5] relates to Rattus norvegicus. Kind of assay: Antiallergic activity is evaluated for its ability to inhibit reaginic passive cutaneous anaphylaxis (PCA) in rats dosed intravenously; Value ranges from 1-2. As to conditions: iv. In a few lines: as §1
Assay [6] has as its system Rattus norvegicus. In words: Antiallergic activity is evaluated for its ability to inhibit reaginic passive cutaneous anaphylaxis (PCA) in rats dosed perorally. The following applies: po. The method, boiled down:
as §1

On to `Cc1ccc2c(=O)n3nc(C(=O)O)ccc3nc2c1`, for which the inhibition in vivo at 0.5 mg/kg in the assay on Rattus norvegicus [1] was determined as 32%.
Consider `Cc1ccc2nc3ccc(C(=O)O)nn3c(=O)c2c1`, for which the inhibition in vivo at 0.5 mg/kg in the assay on Rattus norvegicus [1] is 0%.
Consider `O=C(O)c1ccc2nc3ccc(Cl)cc3c(=O)n2n1`, for which the inhibition in vivo at 0.5 mg/kg with Rattus norvegicus [1] was found to be 91%.
`Cc1ccc2nc3ccc(C(=O)O)cn3c(=O)c2c1`: the ED50 with Rattus norvegicus [2] was 0.05 mg/kg; in the assay with Rattus norvegicus [3], 0.7 mg/kg.
The molecule `O=C(O)c1ccc2nc3ccccc3c(=O)n2n1` registered an inhibition in vivo at 0.5 mg/kg with Rattus norvegicus [1] of 76%.
`COC(=O)c1ccc2c(=O)n3nc(Cl)ccc3nc2c1` had an inhibition in vivo at 5 mg/kg with Rattus norvegicus [4] of 0%.
For `O=C(O)c1ccc2nc3cc4ccccc4cc3c(=O)n2n1`, in the assay with Rattus norvegicus [1], the inhibition in vivo at 0.5 mg/kg was determined as 36%.
Regarding `O=C(O)c1ccc2c(=O)n3nc(Cl)ccc3nc2c1`, the inhibition in vivo at 5 mg/kg in the assay on Rattus norvegicus [4] is 0%.
On the same count and under the same terms, the figure for `O=C(O)c1ccc2nc3ccc(Cl)nn3c(=O)c2c1` is 0%.
Take `COc1ccc2nc3ccc(C(=O)O)nn3c(=O)c2c1`: in the assay on Rattus norvegicus [1], the inhibition in vivo at 0.5 mg/kg came to 8%.
In turn, `COC(=O)c1ccc2nc3ccc(Cl)nn3c(=O)c2c1` had an inhibition in vivo at 5 mg/kg in the assay with Rattus norvegicus [4] of 6%.
Turning to `O=C([O-])c1cc(=O)c2c(OCC(O)COc3cccc4oc(C(=O)[O-])cc(=O)c34)cccc2o1.[Na+].[Na+]` [CROMOLYN SODIUM], the ED50 in the assay with Rattus norvegicus [5] is 1 mg/kg.
As to `O=C1c2ccccc2S(=O)(=O)c2cc(-c3nn[nH]n3)ccc21` [DOXANTRAZOLE], the median effective dose (ED50) is 5 mg/kg with Rattus norvegicus [6] and 1 mg/kg with Rattus norvegicus [2].
